Measurements published in the RNAGym collection of RNA variant scans (doi:10.1126/science.aae0568).
This sample holds only a part of the variants without activity.

B1: tRNA (parent)
chain: GUUCCGUUGGCGUAAUGGUAACGCGUCUCCCUCCUAAGGAGAAGACUGCGGGUUCGAGUCCCGUACGGAACG

Variants of: B1
Experiment: yeast fitness relative to wild type (ratio to wild type); higher = fitter; tRNA-Arg(CCU), competitive growth, 37 C, YPD
Procedure, shortened: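 Amplicons of the tRNA-Arg(CCU) gene were sequenced, 100-nucleotide paired-end, from the start population and from each end population of a pooled yeast competition. The competition, in six parallel replicates, lasted 24 hours in YPD at 37°C. Fitness relative to wild type was calculated from changes in genotype frequencies. Genotypes had to have ≥ 100 starting reads, and estimates < 0.5 were set to 0.5.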
C5G U13C A37U G51C A57C showed a yeast fitness of at most 0.5. Variant C5G U13C A43C has a yeast fitness of at most 0.5. For C5G U13C A43G G50C, the yeast fitness was 0.566. For C5G U13C A70C, the yeast fitness was 0.579. Work on C5G U13C C22G C29G A45C yielded a yeast fitness of at most 0.5. Variant C5G U13C C22G C29G A45C G68C A69G has a yeast fitness of at most 0.5. In the case of C5G U13C C24U C49U, the yeast fitness is reported as 0.526. Variant C5G U13C C24U C49U A70G has a yeast fitness of at most 0.5. Work on C5G U13C C29U C62U yielded a yeast fitness of at most 0.5. In the case of C5G U13C C31A A43G G50C, the yeast fitness is reported as at most 0.5. Work on C5G U13C C34A A57U yielded a yeast fitness of at most 0.5. C5G U13C C46U gave a yeast fitness of 0.547. C5G U13G A20U A37G A69U showed a yeast fitness of at most 0.5. For C5G U13G A20U A37G G52C G68A, the yeast fitness was at most 0.5. Variant C5G U13G A36U U64G has a yeast fitness of at most 0.5. Variant C5G U13G C24G has a yeast fitness of at most 0.5. Variant C5G U13G C27U G41A has a yeast fitness of 0.541. For C5G U13G C29U A40G, the yeast fitness was at most 0.5. C5G U13G C29U A40G C60U A65G C66U showed a yeast fitness of at most 0.5. In the case of C5G U13G C29U G50C U59A, the yeast fitness is reported as at most 0.5. In the case of C5G U13G G18C A21C C60G A65U C66U, the yeast fitness is reported as at most 0.5. With C5G U16A A21C A37C G68A the yeast fitness was at most 0.5. C5G U16A A21C A57C gave a yeast fitness of 0.624. Work on C5G U16A A43G yielded a yeast fitness of 0.573. In the case of C5G U16A A57U, the yeast fitness is reported as at most 0.5. With C5G U16A C31G A65U C66A the yeast fitness was at most 0.5. In the case of C5G U16A C33A, the yeast fitness is reported as at most 0.5. In the case of C5G U16A C34G G39C C55A A57C, the yeast fitness is reported as at most 0.5. Work on C5G U16A C61U yielded a yeast fitness of 0.589. C5G U16A G44A C46U A69C gave a yeast fitness of at most 0.5. For C5G U16A G48A U54C, the yeast fitness was 0.701. For C5G U16A U19G A20C C27U C29U C30U A70U, the yeast fitness was at most 0.5. For C5G U16C, the yeast fitness was 0.722. For C5G U16C C33U C66A, the yeast fitness was at most 0.5. Variant C5G U16C G67A has a yeast fitness of at most 0.5. Variant C5G U19A has a yeast fitness of 0.818. C5G U19A A20U G51C gave a yeast fitness of at most 0.5. In the case of C5G U19A C24G C34A C55U, the yeast fitness is reported as 0.601. C5G U19A C30G G39C U53C C55A gave a yeast fitness of at most 0.5. In the case of C5G U19C, the yeast fitness is reported as 0.997. Variant C5G U19C G25A has a yeast fitness of 0.716. In the case of C5G U19C G67C, the yeast fitness is reported as 0.682. C5G U19C U26A C55U gave a yeast fitness of at most 0.5. C5G U19C U35A A43C A65C showed a yeast fitness of at most 0.5. C5G U19C U54C A69C gave a yeast fitness of at most 0.5. C5G U19C U54C A69U gave a yeast fitness of at most 0.5. Variant C5G U19G A36U G56C A65C has a yeast fitness of at most 0.5. Variant C5G U19G C22U U32C A65C has a yeast fitness of at most 0.5. C5G U19G C22U U32C G56A A65C showed a yeast fitness of at most 0.5. C5G U19G C31U U32A A45U A70U gave a yeast fitness of at most 0.5. Work on C5G U26A yielded a yeast fitness of 0.815. For C5G U26A A36C, the yeast fitness was at most 0.5. Work on C5G U26A A36C A42G yielded a yeast fitness of at most 0.5. C5G U26A A40U G63C showed a yeast fitness of at most 0.5. C5G U26C gave a yeast fitness of 0.803. Work on C5G U26C A36C yielded a yeast fitness of 0.547. Work on C5G U26C A37G C60A yielded a yeast fitness of at most 0.5. C5G U26C A45C G63A showed a yeast fitness of at most 0.5. Work on C5G U26C A65U yielded a yeast fitness of 0.67. With C5G U26C A69C the yeast fitness was 0.617. C5G U26C C30U C49U A69U showed a yeast fitness of at most 0.5. With C5G U26C C34G C55A A69U the yeast fitness was at most 0.5. Variant C5G U26C G44A has a yeast fitness of 0.529. Work on C5G U26C G44A A69U yielded a yeast fitness of at most 0.5. For C5G U26C G44A A70U, the yeast fitness was 0.546. C5G U26C G44A C62A gave a yeast fitness of at most 0.5. Variant C5G U26C U32A has a yeast fitness of 0.604. Variant C5G U26G has a yeast fitness of 0.625. In the case of C5G U26G A36C C66A, the yeast fitness is reported as at most 0.5. C5G U28A A57C C66G showed a yeast fitness of at most 0.5. In the case of C5G U28C A70G, the yeast fitness is reported as 0.641. Variant C5G U28G has a yeast fitness of 0.699. For C5G U28G G38C C62G, the yeast fitness was at most 0.5. In the case of C5G U28G G38C C62G C66U, the yeast fitness is reported as at most 0.5. C5G U28G G58C C62U G63C U64G gave a yeast fitness of 0.628. C5G U32A A57G gave a yeast fitness of 0.549. Work on C5G U32A C34U yielded a yeast fitness of at most 0.5. C5G U32A C62G showed a yeast fitness of at most 0.5. C5G U32A C62U gave a yeast fitness of 0.532. Variant C5G U32C has a yeast fitness of 0.946. For C5G U32C G38C, the yeast fitness was 0.534. Variant C5G U32C G58C has a yeast fitness of 0.665. C5G U35A A36C C55A gave a yeast fitness of at most 0.5.
